Measurements taken from ChEMBL document CHEMBL1141436, “Inhibitory effects of diterpenoid alkaloids on the growth of A172 human malignant cells” (J Nat Prod, 2007).
In brackets after ≈: the same amount, converted by molar mass.

What was measured:
[1] = Cytotoxicity against human A172 cells after 6 days; format: functional, cell-based, A 172
Procedure, shortened: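 A172 glioma cells in high-glucose DMEM with 10% heat-inactivated FBS and penicillin/streptomycin, seeded at 5 × 10^3 cells/mL (1 mL/well). After 24 h, alkaloids were added from fresh 1 mg/mL DMSO stocks (final DMSO ≤0.5%; controls DMSO-matched). Total cell number counted by particle counter after 6 days. IC50 (50% inhibition vs untreated) taken from dose–response curves; mean ± SD, ≥3 independent experiments.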

[2] = Growth inhibition of human A172 cells after 6 days; format: functional, cell-based; conditions: a 172
[3] = Homo sapiens, A 172, 144 h, read-out: IC50

Row | Compound | IC50 ([1]; a 172) [µg/mL] | relative cell growth [2] | IC50 [1, 3] [µg/mL]
1 | C=C1[C@H]2C[C@H]3C4N5C[C@]6(C)CCC[C@]47[C@H]([C@H]2OC(=O)c2ccccc2)C3(C[C@]5(OC(=O)c2ccccc2)[C@H]67)[C@@H]1O | 1.3 (≈ 2.42 µM) | 0.76 | –
2 | C=C1[C@H]2C[C@H]3C4N5C[C@]6(C)CCC[C@]47[C@H]([C@H]2OC(=O)/C=C/c2ccccc2)C3(C[C@]5(O)[C@H]67)[C@@H]1O | – | 0.49 | 0.89 (≈ 1.94 µM)
3 | C=C1[C@H]2C[C@H]3C4N5C[C@]6(C)CCC[C@]47[C@H]([C@H]2OC(=O)c2ccc(OC)cc2)C3(C[C@]5(O)[C@H]67)[C@@H]1O | – | 0.23 | 1.3 (≈ 2.8 µM)
4 | C=C1[C@H]2C[C@H]3C4N5C[C@]6(C)CCC[C@]47[C@H]([C@H]2O)C3(C[C@]5(OC(=O)/C=C/c2ccccc2)[C@H]67)[C@@H]1O | – | 0.97 | –
5 | C=C1[C@H]2C[C@H]3C4N5C[C@]6(C)CCC[C@]47[C@H]([C@H]2O)C3(C[C@]5(OC(=O)c2ccccc2)[C@H]67)[C@@H]1O | – | 0.93 | –
6 | C=C1[C@H]2C[C@H]3C4N5C[C@]6(C)CCC[C@]47[C@H]([C@H]2O)C3(C[C@]5(OC(=O)c2ccc(OC)cc2)[C@H]67)[C@@H]1O | – | 0.99 | –
7 | C=C1[C@H]2C[C@H]3C4N5C[C@]6(C)CCC[C@]47[C@H]([C@H]2OC(=O)c2cccc(C(F)(F)F)c2)C3(CC5[C@H]67)[C@@H]1O | – | 0.6 | –
8 | C=C1[C@H]2C[C@H]3C4N(Cc5ccccc5)C[C@]5(C)CCC[C@]46[C@H]([C@H]2O)C3(CC(=O)[C@H]56)[C@@H]1OCc1ccccc1 (some centres not stated) | – | 1.04 | > 5
9 | C=C1[C@@H](O)[C@]23C[C@@H]1[C@@H](OC(=O)c1ccccc1)C[C@H]2[C@@]12C4C3C[C@@H]1[C@@](C)(CC[C@H]2O)CN4CC | – | 0.82 | –
10 | C=C1[C@@H](O)[C@]23C[C@@H]1[C@@H](OC(=O)c1ccc(OC)cc1)C[C@H]2[C@@]12C4C3C[C@@H]1[C@@](C)(CC[C@H]2O)CN4CC | – | 0.84 | –
11 | C=C1[C@@H](O)[C@]23C[C@@H]1[C@@H](OC(C)=O)C[C@H]2[C@@]12C4C3C[C@@H]1[C@@](C)(CC[C@H]2O)CN4CC | – | 0.66 | 5.6 (≈ 13.9 µM)
12 | COC[C@]12CC[C@H](O)[C@]34C(NC1)[C@@](O)([C@@H](OC)[C@H]23)[C@@]1(O)C[C@H](OC)[C@H]2C[C@@H]4[C@@H]1[C@H]2OC | – | 0.93 | –
13 | COC[C@]12CC[C@H]3OC1NC1[C@@]34[C@@H]3C[C@H]5[C@H](OC)[C@@H]3[C@](O)(C[C@@H]5OC)[C@]1(O)[C@@H](OC)[C@H]24 | – | 1.14 | –
14 | C=C1[C@H]2C[C@H]3C4N5C[C@]6(C)CCC[C@]47[C@H]([C@H]2OC(=O)c2cccc(C(F)(F)F)c2)C3(C[C@]5(O)[C@H]67)[C@@H]1O | – | 0.58 | –
15 | COC[C@]12CC[C@H]3OC1NC1[C@@]34[C@@H]3C[C@H]5[C@H](O)[C@@H]3[C@](O)(C[C@@H]5OC)[C@]1(O)[C@@H](OC)[C@H]24 | – | 1.04 | –
16 | CCN1C[C@]2(COC)CC[C@H](OC)[C@]34C1[C@@](O)([C@@H](OC)[C@H]23)[C@@]1(O)C[C@H](OC)[C@H]2C[C@@H]4[C@@H]1[C@H]2OC(C)=O | – | 0.99 | –
17 | C=C1[C@H]2C[C@H]3C4N5C[C@]6(C)CCC[C@]47[C@H]([C@H]2O)C3(C[C@]5(O)[C@H]67)[C@@H]1OC(=O)c1ccc(OC)c(OC)c1 | – | 0.97 | 2.9 (≈ 5.88 µM)
18 | CCN1C[C@]2(COC)CC[C@H](O)[C@]34C1[C@@](O)([C@@H](OC)[C@H]23)[C@@]1(O)C[C@H](OC)[C@H]2C[C@@H]4[C@@H]1[C@H]2OC(C)=O | – | 1.11 | –
19 | C=C1[C@H]2C[C@H]3C4N(Cc5ccccc5)C[C@]5(C)CCC[C@]46[C@H]([C@H]2O)C3(CC(=O)[C@H]56)[C@@H]1O (some centres not stated) | – | 1.01 | –

Row | Compound | IC50 ([1]; a 172) [µg/mL] | relative cell growth [2] | IC50 [1, 3] [µg/mL]
20 | C=C1[C@H]2C[C@H]3C4N5C[C@]6(C)CCC[C@]47[C@H]([C@H]2O)C3(C[C@]5(OC(=O)c2ccc(OC)c(OC)c2)[C@H]67)[C@@H]1O | – | 0.84 | 3.7 (≈ 7.5 µM)
21 | C=C1[C@H]2C[C@H]3C4N5C[C@]6(C)CCC[C@]47[C@H]([C@H]2O)C3(C[C@]5(OC(=O)c2cccc(C(F)(F)F)c2)[C@H]67)[C@@H]1O | – | 1.04 | –
22 | COC[C@]12CC[C@H](O)[C@]34C(NC1)[C@@](O)([C@@H](OC)[C@H]23)[C@@]1(O)C[C@H](OC)[C@H]2C[C@@H]4[C@@H]1[C@H]2O | – | 0.9 | –
23 | C=C1[C@H]2C[C@H]3C4N5C[C@]6(C)CCC[C@]47[C@H]([C@H]2O)C3(C[C@]5(OC(=O)c2ccc([N+](=O)[O-])cc2)[C@H]67)[C@@H]1O | – | 0.96 | –
24 | C=C1[C@H]2C[C@H]3C4N5C[C@]6(C)CCC[C@]47[C@H]([C@H]2OC(=O)c2ccc(OC)c(OC)c2)C3(C[C@]5(O)[C@H]67)[C@@H]1O | – | 0.47 | 1.2 (≈ 2.43 µM)
25 | C=C1[C@@H](O)[C@]23C[C@@H]1[C@@H](OC(=O)c1ccc(OC)c(OC)c1)C[C@H]2[C@@]12C4C3C[C@@H]1[C@@](C)(CC[C@H]2O)CN4CC | – | 0.97 | –
26 | C=C1[C@@H](OC(C)=O)[C@]23C[C@@H]1[C@@H](OC(C)=O)C[C@H]2[C@@]12C4C3C[C@@H]1[C@@](C)(CC[C@H]2O)CN4CC | – | 1.03 | –
27 | C=C1[C@@H](OC(C)=O)[C@]23C[C@@H]1[C@@H](OC(C)=O)C[C@H]2[C@@]12C4C3C[C@@H]1[C@@](C)(CC[C@H]2OC(C)=O)CN4CC | – | 1.02 | > 5
28 | C=C1[C@H]2C[C@H]3C4N5C[C@]6(C)CCC[C@]47[C@H]([C@H]2OC(=O)c2ccc([N+](=O)[O-])cc2)C3(C[C@]5(O)[C@H]67)[C@@H]1O | – | 0.22 | 1.5 (≈ 3.13 µM)
29 | CCN1C[C@]2(COC)[C@H](O)C[C@H](OC)[C@]34C1C([C@H](OC)[C@H]23)[C@]1(OC)[C@H]2[C@@H](OC(=O)c3ccc(OC)cc3)[C@](O)(C[C@H]24)[C@@H](OC)[C@@H]1O [ALJESACONITINE A] | – | 0.93 | –
30 | C=C1[C@@H](OC(C)=O)[C@]23C[C@@H]1[C@@H](O)C[C@H]2[C@@]12C4C3C[C@@H]1[C@@]1(C)CC[C@H]2OC1N4CC [DEHYDROLUCIDUSCULINE] | – | 1.18 | > 5
31 | CCN1C[C@]2(C)CC[C@H](OC)[C@@]34C1[C@@]1(OCO[C@@]15C[C@H](OC)[C@H]1C[C@@H]3[C@@H]5[C@H]1O)[C@@H](O)[C@H]24 [DELPHELINE] | – | 1.1 | –
32 | CCN1C[C@]2(COC)CC[C@H](OC)[C@]34C1C([C@H](OC)[C@H]23)[C@]1(OC(C)=O)[C@H]2[C@@H](OC(=O)c3ccccc3)[C@](O)(C[C@H]24)[C@@H](OC)[C@@H]1O [DEOXYACONITINE] | – | 0.99 | –
33 | CCN1C[C@]2(COC)CC[C@H](OC)[C@]34C1C([C@H](OC)[C@H]23)[C@]1(OC(C)=O)[C@H]2[C@@H](OC(=O)c3ccc(OC)cc3)[C@](O)(C[C@H]24)[C@@H](OC)[C@@H]1O [DEOXYJESACONITINE] | – | 0.97 | –
34 | COC[C@]12CN(C)C3C4[C@H](OC)[C@H]1[C@@]3([C@@H](OC)C[C@H]2O)[C@@H]1C[C@@]2(O)[C@H](OC(=O)c3ccccc3)[C@@H]1[C@]4(OC)[C@@H](O)[C@@H]2OC [HOKBUSINE A] | – | 1.03 | –
35 | COC[C@@]12CC[C@H](OC)[C@]34C(C([C@H](OC)[C@H]13)[C@]1(OC(C)=O)[C@H]3[C@@H](OC(=O)c5ccccc5)[C@](O)(C[C@H]34)[C@@H](OC)[C@@H]1O)N(C)C2 [HYPACONITINE] | – | 1.08 | –
36 | C=C1[C@H]2C[C@H]3C4N5C[C@]6(C)CCC[C@]47[C@H]([C@H]2O)C3(CC5[C@H]67)[C@@H]1O [KOBUSINE] | – | 0.76 | > 5
37 | C=C1[C@H]2C[C@H]3C4N5C[C@]6(C)CCC[C@]47[C@H]([C@H]2O)C3(C[C@]5(O)[C@H]67)[C@@H]1O [PSEUDOKOBUSINE] | – | 0.84 | > 5
38 | CC(=O)O[C@H]1C[C@H]2C3C4C[C@@H]5[C@@]6(C)CC[C@H](OC(C)=O)[C@@]5(C4N(C)C6)[C@@H]3[C@H]1[C@@]1(CO1)[C@H]2O (some centres not stated) [YESOXINE] | – | 1.01 | > 5
